Experimental data: ChEMBL document CHEMBL5058577, “EUbOPEN Chemogenomics Library 2 (Multiplex)” (2022)

System: Fibroblast
Assay: Multiplex assay against human fibroblast
Type: toxicity, cell-based
Procedure, shortened: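 Live cells were stained at seeding with Hoechst33342, BioTracker Green Microtubule Cytoskeleton Dye, MitoTracker Red and Annexin V Alexa Fluor 680, then imaged on a CQ1 microscope at 37°C and 5% CO2 after compound addition. CellPathfinder machine-learning gating split cells into Hoechst high-intensity objects or normal cells. Normal cells were split into healthy, pyknosed or fragmented nuclei, and pyknosed cells into mitotic or apoptotic. Tubulin, mitochondrial-mass and membrane-permeability phenotypes are per cents of healthy-nucleus cells.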

[1] = 12 h, 1 µM, compound concentration 1 uM, replicate 1
[2] = 12 h, 1 µM, compound concentration 1 uM, replicate 2
[3] = 12 h, 10 µM, compound concentration 10 uM, replicate 1
[4] = 12 h, 10 µM, compound concentration 10 uM, replicate 2
[5] = 24 h, 1 µM, compound concentration 1 uM, replicate 1
[6] = 24 h, 1 µM, compound concentration 1 uM, replicate 2
[7] = 24 h, 10 µM, compound concentration 10 uM, replicate 1
[8] = 24 h, 10 µM, compound concentration 10 uM, replicate 2
[9] = 48 h, 1 µM, compound concentration 1 uM, replicate 1
[10] = 48 h, 1 µM, compound concentration 1 uM, replicate 2
[11] = 48 h, 10 µM, compound concentration 10 uM, replicate 1
[12] = 48 h, 10 µM, compound concentration 10 uM, replicate 2

With `Cc1cc(O)c(-c2ccc([C@@H](C)CN(C)C)cc2)c2c1[nH]c(=O)c1sccc12` the “Population Apoptotic (%)” value [1] was 59%, the “Population Fragmented Nuclei (%)” value [1] was 12% and the “Population Healthy Nuclei (%)” value [1] was 67%. The “Population Hoechst High Intensity Objects (%)” value [1] was 7%, the “Population Membrane Permeable-Phenotype (%)” value [1] was 1% and the “Population Mitochondria Different-Phenotype (%)” value [1] was 17%. The “Population Mitotic Cells (%)” value [1] was 40%, the “Population Normal (%)” value [1] was 92% and the “Population Pyknosed Nuclei (%)” value [1] was 20%. The “Population Tubulin-Different-Phenotype (%)” value [1] was 44%, the “Total Cell Count” value [1] was 145 and the “Population Apoptotic (%)” value [2] was 50%. For the same compound, the “Population Fragmented Nuclei (%)” value [2] was 22%, the “Population Healthy Nuclei (%)” value [2] was 56% and the “Population Hoechst High Intensity Objects (%)” value [2] was 2%. For the same compound, the “Population Membrane Permeable-Phenotype (%)” value [2] was 4%, the “Population Mitochondria Different-Phenotype (%)” value [2] was 12% and the “Population Mitotic Cells (%)” value [2] was 50%. For the same compound, the “Population Normal (%)” value [2] was 97%, the “Population Pyknosed Nuclei (%)” value [2] was 21% and the “Population Tubulin-Different-Phenotype (%)” value [2] was 52%. For the same compound, the “Total Cell Count” value [2] was 115, the “Population Apoptotic (%)” value [3] was 69% and the “Population Fragmented Nuclei (%)” value [3] was 19%. For the same compound, the “Population Healthy Nuclei (%)” value [3] was 63%, the “Population Hoechst High Intensity Objects (%)” value [3] was 6% and the “Population Membrane Permeable-Phenotype (%)” value [3] was 0%. The “Population Mitochondria Different-Phenotype (%)” value [3] was 40%, the “Population Mitotic Cells (%)” value [3] was 30% and the “Population Normal (%)” value [3] was 93%. For the same compound, the “Population Pyknosed Nuclei (%)” value [3] was 16%, the “Population Tubulin-Different-Phenotype (%)” value [3] was 90% and the “Total Cell Count” value [3] was 146. For the same compound, the “Population Apoptotic (%)” value [4] was 70%, the “Population Fragmented Nuclei (%)” value [4] was 28% and the “Population Healthy Nuclei (%)” value [4] was 55%. For the same compound, the “Population Hoechst High Intensity Objects (%)” value [4] was 5%, the “Population Membrane Permeable-Phenotype (%)” value [4] was 2% and the “Population Mitochondria Different-Phenotype (%)” value [4] was 19%. The “Population Normal (%)” value [4] was 94%, the “Population Pyknosed Nuclei (%)” value [4] was 15% and the “Population Tubulin-Different-Phenotype (%)” value [4] was 80%. The “Total Cell Count” value [4] was 137, the “Population Apoptotic (%)” value [5] was 45% and the “Population Fragmented Nuclei (%)” value [5] was 11%. The “Population Healthy Nuclei (%)” value [5] was 66%, the “Population Hoechst High Intensity Objects (%)” value [5] was 7% and the “Population Membrane Permeable-Phenotype (%)” value [5] was 0%. For the same compound, the “Population Mitochondria Different-Phenotype (%)” value [5] was 27%, the “Population Mitotic Cells (%)” value [5] was 54% and the “Population Normal (%)” value [5] was 92%. The “Population Pyknosed Nuclei (%)” value [5] was 21%, the “Population Tubulin-Different-Phenotype (%)” value [5] was 73% and the “Total Cell Count” value [5] was 119. For the same compound, the “Population Apoptotic (%)” value [6] was 52%, the “Population Fragmented Nuclei (%)” value [6] was 28% and the “Population Healthy Nuclei (%)” value [6] was 54%. The “Population Hoechst High Intensity Objects (%)” value [6] was 9%, the “Population Membrane Permeable-Phenotype (%)” value [6] was 1% and the “Population Mitochondria Different-Phenotype (%)” value [6] was 10%. For the same compound, the “Population Mitotic Cells (%)” value [6] was 47%, the “Population Normal (%)” value [6] was 90% and the “Population Pyknosed Nuclei (%)” value [6] was 16%. For the same compound, the “Population Tubulin-Different-Phenotype (%)” value [6] was 56%, the “Total Cell Count” value [6] was 111 and the “Population Apoptotic (%)” value [7] was 66%. For the same compound, the “Population Fragmented Nuclei (%)” value [7] was 11%, the “Population Healthy Nuclei (%)” value [7] was 65% and the “Population Hoechst High Intensity Objects (%)” value [7] was 3%. For the same compound, the “Population Membrane Permeable-Phenotype (%)” value [7] was 0%, the “Population Mitochondria Different-Phenotype (%)” value [7] was 42% and the “Population Mitotic Cells (%)” value [7] was 33%. For the same compound, the “Population Normal (%)” value [7] was 96%, the “Population Pyknosed Nuclei (%)” value [7] was 22% and the “Population Tubulin-Different-Phenotype (%)” value [7] was 87%. The “Total Cell Count” value [7] was 122, the “Population Apoptotic (%)” value [8] was 57% and the “Population Fragmented Nuclei (%)” value [8] was 30%. For the same compound, the “Population Healthy Nuclei (%)” value [8] was 51%, the “Population Hoechst High Intensity Objects (%)” value [8] was 8% and the “Population Membrane Permeable-Phenotype (%)” value [8] was 3%. For the same compound, the “Population Mitochondria Different-Phenotype (%)” value [8] was 34%, the “Population Mitotic Cells (%)” value [8] was 42% and the “Population Normal (%)” value [8] was 91%. For the same compound, the “Population Pyknosed Nuclei (%)” value [8] was 18%, the “Population Tubulin-Different-Phenotype (%)” value [8] was 81% and the “Total Cell Count” value [8] was 124. For the same compound, the “Population Apoptotic (%)” value [9] was 70%, the “Population Fragmented Nuclei (%)” value [9] was 19% and the “Population Healthy Nuclei (%)” value [9] was 55%. For the same compound, the “Population Hoechst High Intensity Objects (%)” value [9] was 7%, the “Population Membrane Permeable-Phenotype (%)” value [9] was 1% and the “Population Mitochondria Different-Phenotype (%)” value [9] was 26%. For the same compound, the “Population Mitotic Cells (%)” value [9] was 29%, the “Population Normal (%)” value [9] was 92% and the “Population Pyknosed Nuclei (%)” value [9] was 24%. The “Population Tubulin-Different-Phenotype (%)” value [9] was 70%, the “Total Cell Count” value [9] was 118 and the “Population Apoptotic (%)” value [10] was 57%. The “Population Fragmented Nuclei (%)” value [10] was 31%, the “Population Healthy Nuclei (%)” value [10] was 48% and the “Population Hoechst High Intensity Objects (%)” value [10] was 9%. The “Population Membrane Permeable-Phenotype (%)” value [10] was 2%, the “Population Mitochondria Different-Phenotype (%)” value [10] was 20% and the “Population Mitotic Cells (%)” value [10] was 42%. For the same compound, the “Population Normal (%)” value [10] was 90%, the “Population Pyknosed Nuclei (%)” value [10] was 20% and the “Population Tubulin-Different-Phenotype (%)” value [10] was 62%. For the same compound, the “Total Cell Count” value [10] was 103, the “Population Apoptotic (%)” value [11] was 70% and the “Population Fragmented Nuclei (%)” value [11] was 17%. The “Population Healthy Nuclei (%)” value [11] was 53%, the “Population Hoechst High Intensity Objects (%)” value [11] was 10% and the “Population Membrane Permeable-Phenotype (%)” value [11] was 0%. For the same compound, the “Population Mitochondria Different-Phenotype (%)” value [11] was 53%, the “Population Mitotic Cells (%)” value [11] was 29% and the “Population Normal (%)” value [11] was 89%. For the same compound, the “Population Pyknosed Nuclei (%)” value [11] was 29%, the “Population Tubulin-Different-Phenotype (%)” value [11] was 89% and the “Total Cell Count” value [11] was 117. For the same compound, the “Population Apoptotic (%)” value [12] was 71%, the “Population Fragmented Nuclei (%)” value [12] was 39% and the “Population Healthy Nuclei (%)” value [12] was 43%. For the same compound, the “Population Hoechst High Intensity Objects (%)” value [12] was 7%, the “Population Mitochondria Different-Phenotype (%)” value [12] was 30% and the “Population Mitotic Cells (%)” value [12] was 28%. For the same compound, the “Population Normal (%)” value [12] was 92%, the “Population Pyknosed Nuclei (%)” value [12] was 16% and the “Population Tubulin-Different-Phenotype (%)” value [12] was 85%. The “Total Cell Count” value [12] was 136.
